Measurements from ChEMBL document CHEMBL1139010, “Synthesis and SAR studies of 2-oxoquinoline derivatives as CB2 receptor inverse agonists” (J Med Chem, 2006).

Experiments:
[1] = molecular target: Cannabinoid receptor 1 (Rattus norvegicus) (UniProt P20272); assay: […] activity at HU210-induced CB1 receptor in rat cerebellar membrane at 1 uM; assay type: functional, cell membranes; conditions: Cerebellum
Procedure, shortened: (§1)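 [³⁵S]GTPγS binding in rat cerebellar membranes, measuring block of the CB1 response to 10 nM HU-210 by ligand at 1 µM and 10 µM. Ligand alone was also tested at 10 µM for agonism. Values are means of at least three independent experiments run in duplicate, with SEM as the variability.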

[2] = molecular target: Cannabinoid receptor 1 (Rattus norvegicus) (UniProt P20272); assay: […] activity at HU210-induced CB1 receptor in rat cerebellar membrane at 10 uM; assay type: functional, cell membranes; conditions: Cerebellum; procedure, shortened: as §1
Cannabinoid receptor 2 [3] = molecular target: T1, Cannabinoid receptor 2 (Homo sapiens, UniProt P34972); assay: Inhibition of [35S]GTP-gamma-S binding to human CB2 receptor expressed in CHO cells; assay type: functional, cell-based
T1 sequence (P34972 whole entry): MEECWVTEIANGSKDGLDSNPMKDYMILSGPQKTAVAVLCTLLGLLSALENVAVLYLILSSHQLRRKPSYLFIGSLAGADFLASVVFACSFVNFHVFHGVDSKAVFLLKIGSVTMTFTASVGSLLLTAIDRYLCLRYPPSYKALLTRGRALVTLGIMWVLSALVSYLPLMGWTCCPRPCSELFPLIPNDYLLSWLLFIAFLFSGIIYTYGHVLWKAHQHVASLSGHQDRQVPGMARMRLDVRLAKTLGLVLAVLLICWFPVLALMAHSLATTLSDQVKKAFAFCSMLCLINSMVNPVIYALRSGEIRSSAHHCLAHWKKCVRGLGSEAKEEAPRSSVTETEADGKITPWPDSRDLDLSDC

Cannabinoid receptor 2 [4] = molecular target: T1, Cannabinoid receptor 2; assay: Inhibition of [35S]GTP-gamma-S binding to human CB2 receptor expressed in CHO cells relative to SR-144528; assay type: functional, cell-based
Procedure, shortened: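 Membranes from CHO cells stably expressing hCB2 (Bmax 20.4 pmol/mg; cultured with 100 µg/mL G-418). Each incubation held 5 µg protein in 55 mM Tris-HCl pH 7.4 with 1.1 mM EDTA, 100 mM NaCl, 5 mM MgCl₂, 0.5% BSA, 11 µM GDP and about 150 pM [³⁵S]GTPγS. Ligands were added in 1% ethanol or 0.5% DMSO (final). Inhibition of basal binding was expressed against 1 µM SR144528 (Imax). At least three experiments were run in duplicate, reported as mean and SEM.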

Cannabinoid receptor 1 (Rattus norvegicus), sequence (P20272 whole entry): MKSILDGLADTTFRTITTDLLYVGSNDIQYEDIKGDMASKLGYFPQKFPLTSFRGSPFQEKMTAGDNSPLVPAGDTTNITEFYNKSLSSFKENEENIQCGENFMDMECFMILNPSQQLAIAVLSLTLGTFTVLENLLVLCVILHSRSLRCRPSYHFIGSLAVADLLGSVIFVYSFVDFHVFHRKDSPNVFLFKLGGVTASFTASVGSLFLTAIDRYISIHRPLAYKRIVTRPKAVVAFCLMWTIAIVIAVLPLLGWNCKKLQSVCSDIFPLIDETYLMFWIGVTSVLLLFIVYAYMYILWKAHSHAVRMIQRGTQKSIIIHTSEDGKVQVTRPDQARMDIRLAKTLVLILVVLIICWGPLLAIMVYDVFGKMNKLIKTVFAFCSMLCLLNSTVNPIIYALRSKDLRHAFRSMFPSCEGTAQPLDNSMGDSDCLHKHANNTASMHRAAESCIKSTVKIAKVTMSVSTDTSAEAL

Compound	Activity [1] [%]	Activity [2] [%]	IC50 (Cannabinoid receptor 2 [3]) [nM]	Imax (Cannabinoid receptor 2 [4]) [%]
CCCCCOc1c(OC)ccc2cc(C(=O)NCCc3c[nH]c4ccccc34)c(O)nc12	94	72	25.1	79
CCCCCOc1c(OC)ccc2cc(NC(=O)Cc3ccc4c(c3)OCO4)c(O)nc12	93	75		60
CCCCCOc1c(OC)ccc2cc(C(=O)NCc3ccc4c(c3)OCO4)c(=O)[nH]c12	94	78		80
Cc1ccc(Cn2nc(C(=O)NC3C4(C)CCC(C4)C3(C)C)cc2-c2ccc(Cl)c(C)c2)cc1 (centres undefined)	77	53		100
CCCCCOc1c(OC)ccc2cc(C(=O)NCc3ccc(O)c(O)c3)c(=O)[nH]c12			3980	
CCCCCOc1c(OC)ccc2cc(C(=O)Nc3ccccc3N)c(O)nc12	87	82		82
CCCCCOc1c(OC)ccc2cc(NC(=O)Cc3ccc4c(c3)OCO4)c(=O)[nH]c12			20	
CCCCCOc1c(OC)ccc2cc(C(=O)NCCc3ccccc3)c(=O)[nH]c12	87	61	0.631	76
CCCCCOc1c(OC)ccc2cc(C(=O)NCCc3ccc([N+](=O)[O-])cc3)c(=O)[nH]c12			100	
CCCCCOc1c(OC)ccc2cc(C(=O)NCCc3ccc(O)cc3)c(O)nc12	92	68		90
CCCCCOc1c(OC)ccc2cc(C(=O)NCc3ccc(O)c(O)c3)c(O)nc12	93	85		124
CCCCCOc1c(OC)ccc2cc(C(=O)NCCc3ccc(N)cc3)c(=O)[nH]c12			3.16	
CCCCCOc1c(OC)ccc2cc(C(=O)NCCc3ccc(N)cc3)c(O)nc12	91	74		97
CCCCCOc1c(OC)ccc2cc(C(=O)NCCc3ccc(O)c(O)c3)c(O)nc12	93	63	398	93
CCCCCOc1c(OC)ccc2cc(C(=O)NCc3ccccc3)c(O)nc12	94	79	63.1	75
CCCCCOc1c(OC)ccc2cc(C(=O)NCCCc3ccccc3)c(=O)[nH]c12	98	59	0.794	82
CCCCCOc1c(OC)ccc2cc(C(=O)Nc3ccccc3N)c(=O)[nH]c12			12.6	
CCCCCOc1c(OC)ccc2cc(C(=O)NCCc3ccc(O)cc3)c(=O)[nH]c12			10	
CCCCCOc1c(OC)ccc2cc(C(=O)NCCc3ccc([N+](=O)[O-])cc3)c(O)nc12	87	65		61
CCCCCOc1c(OC)ccc2cc(C(=O)NCCc3ccc(Cl)cc3)c(=O)[nH]c12	95	64	5.01	104
